Data as given in ChEMBL document CHEMBL3272335, “Dibenz[b,e]oxepinalkanoic acids as nonsteroidal antiinflammatory agents. 1. 6,11-Dihydro-11-oxodibenz]b,e]oxepin-2-acetic acids” (J Med Chem, 1977).

What was measured:
[1] = test system: Rattus norvegicus; test: Antiinflammatory activity in Wistar rat assessed as inhibition of carrageenan-induced paw edema at 50 mg/kg, po administered 1 hr prior to carrageenan challenge measured 3 hrs post-carrageenan injection; format: functional
Outline: (§1)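 Female Carworth Wistar rats (120-150 g), ten per group, are fasted 12-16 h with water allowed. Compounds are given orally as an aqueous Tween 80 suspension (10 ml/kg); controls get vehicle. After 1 h, 0.1 ml of 1% carrageenan is injected subplantar into the left hind paw. Paw volume is read by mercury displacement before and 3 h after injection. Result is % edema difference versus control.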

[2] = test system: Mus musculus; test: Analgesic activity in po dosed CD-1 mouse assessed as inhibition of phenylquinone-induced writhing administered prior to phenylquinone challenge measured 5 mins after phenylquinone injection; format: functional; details: CD-1, po
Outline: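 Male CD-1 Charles River mice (18-24 g), fed ad libitum, are dosed orally with drug as an aqueous suspension with Tween 80 (10 ml/kg); controls get vehicle. Phenylquinone (0.125% in 5% aqueous ethanol) is given ip at 10 ml/kg at the peak-activity time. Writhes are counted for 10 min, starting 5 min post-injection. Ten mice per group, four doses. Result is % inhibition of writhes versus control; ED50 by Litchfield-Wilcoxon.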

[3] = test system: Rattus norvegicus; test: Antiinflammatory activity in po dosed Wistar rat assessed as inhibition of carrageenan-induced paw edema administered 1 hr prior to carrageenan challenge measured 3 hrs post-carrageenan injection; format: functional; outline: as §1
[4] = test system: Rattus norvegicus; test: Antiinflammatory activity against Mycobacterium butyricum adjuvant-induced polyarthritis in po dosed Lewis albino rat assessed as decrease in adjuvant treated paw edema administered daily for 21 days […]; format: functional
Outline: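 Female Charles River-Lewis albino rats (150-170 g), ten per group, housed individually. Heat-killed Mycobacterium butyricum in paraffin oil (0.5 mg/0.1 ml) is injected into the left hind paw. Oral dosing starts the day before adjuvant and continues daily for 21 days, using a Tween 80 aqueous suspension. Paw volume is measured by mercury displacement from injection day onward. ED50 by Litchfield-Wilcoxon, with 95% confidence limits.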

[5] = Therapeutic ratio of ID50 for ulcerogenicity in Wistar rat to ED50 for antiinflammatory activity against Mycobacterium butyricum adjuvant-induced polyarthritis in Lewis albino rat adjuvant treated paw; format: ADME; details: in vivo, read-out: TI
Outline: (§2)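 Ratio of the gastric irritation ID50 (oral dose, Wistar rats, lesions scored as irritation in 50% of animals) to the adjuvant polyarthritis ED50 (Lewis rats, 21-day oral dosing). The ED50 is taken from the adjuvant-injected paw or the noninjected paw, with paw volume measured by mercury displacement.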

[6] = Therapeutic ratio of ID50 for ulcerogenicity in Wistar rat to ED50 for antiinflammatory activity against Mycobacterium butyricum adjuvant-induced polyarthritis in Lewis albino rat non-injected paw; format: ADME; details: in vivo, read-out: TI; outline: as §2
[7] = Ulcerogenicity in po dosed Wistar rat assessed as induction of gastric irritation; format: toxicity, organism-based, Stomach; details: in vivo, read-out: ID50 (the source's name)
Outline: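 Groups of eight male Wistar rats (150-175 g) are fasted 48 h with water allowed, then dosed orally (10 ml/kg); controls get vehicle. Rats are killed at 3, 5 and 7 h post-dose, and stomach and intestines are examined for erosion, ulcer or perforation. ID50 is the dose causing irritation in 50% of animals.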

[8] = test system: Rattus norvegicus; test: Antiinflammatory activity against Mycobacterium butyricum adjuvant-induced polyarthritis in po dosed Lewis albino rat assessed as decrease in non-injected paw edema administered daily for 21 days […]; format: functional
Outline: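 Female Charles River-Lewis albino rats, 150-170 g, groups of ten, housed singly; heat-killed dry Mycobacterium butyricum in white paraffin oil (0.5 mg/0.1 ml) injected into left hind paw. Oral dosing as aqueous suspension with Tween 80 (10 ml/kg), starting the day before adjuvant and daily for 21 days; vehicle controls. Paw volume by mercury displacement from injection day onward; ED50 by Litchfield-Wilcoxon with 95% confidence limits.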

Row | SMILES | ED50 [2] | ED50 [3] | further results
1 | O=C(O)Cc1ccc2c(c1)C(=O)c1ccccc1CS2 | – | – | inhibition in vivo at 50 mg/kg [1]: 42.7%
2 | NC(=O)Cc1ccc2c(c1)C(=O)c1ccccc1CO2 | > 100 mg/kg | > 100 mg/kg | –
3 | O=C(O)Cc1ccc2c(c1)Cc1ccccc1CO2 | – | 200 mg/kg | –
4 | COC(=O)Cc1ccc2c(c1)C(=O)c1ccccc1CO2 | 26.6 mg/kg | 31 mg/kg | –
5 | CCOC(=O)Cc1ccc2c(c1)C(=O)c1ccccc1CO2 | > 50 mg/kg | 6.85 mg/kg | –
6 | O=C(O)Cc1ccc2c(c1)C(=O)c1ccc(Cl)cc1CO2 | 34.3 mg/kg | 26.5 mg/kg | –
7 | COc1ccc2c(c1)COc1ccc(CC(=O)O)cc1C2=O | > 50 mg/kg | 58.6 mg/kg | –
8 | O=C(O)Cc1ccc2c(c1)C(=O)c1cc(Cl)ccc1CO2 | > 50 mg/kg | > 50 mg/kg | –
9 | CCCOC(=O)Cc1ccc2c(c1)C(=O)c1ccccc1CO2 | 16.7 mg/kg | 3.55 mg/kg | –
10 | CC(C)OC(=O)Cc1ccc2c(c1)C(=O)c1ccccc1CO2 | < 50 mg/kg | 6.84 mg/kg | –
11 | CCCCOC(=O)Cc1ccc2c(c1)C(=O)c1ccccc1CO2 | 12.7 mg/kg | 14.7 mg/kg | –
12 | CCCCCOC(=O)Cc1ccc2c(c1)C(=O)c1ccccc1CO2 | > 50 mg/kg | 2.9 mg/kg | –
13 | O=C(Cc1ccc2c(c1)C(=O)c1ccccc1CO2)OCc1ccccc1 | – | > 50 mg/kg | –
14 | O=C(O)Cc1cc(Cl)c2c(c1)C(=O)c1ccccc1CO2 | – | > 50 mg/kg | –
15 | O=C(O)Cc1ccc2c(c1)C(=O)c1cccc(Cl)c1CO2 | > 50 mg/kg | < 50 mg/kg | –
16 | O=C(O)Cc1ccc2c(c1)C(=O)c1cc(F)ccc1CO2 | – | 356 mg/kg | –
17 | O=C(O)Cc1ccc2c(c1)C(=O)c1cc(C(F)(F)F)ccc1CO2 | – | > 50 mg/kg | –
18 | Cc1cccc2c1C(=O)c1cc(CC(=O)O)ccc1OC2 | – | > 50 mg/kg | –
19 | OCCc1ccc2c(c1)C(O)c1ccccc1CO2 (centres undefined) | – | > 200 mg/kg | –
20 | COC(=O)Cc1ccc2c(c1)C(O)c1ccccc1CO2 (centres undefined) | – | > 200 mg/kg | –
21 | COC(=O)Cc1ccc2c(c1)C(OC)c1ccccc1CO2 (centres undefined) | – | > 200 mg/kg | –
22 | COc1ccc2c(c1)c(CC(=O)O)c(C)n2C(=O)c1ccc(Cl)cc1 [INDOMETHACIN] | 0.7 mg/kg | – | ED50 [4]: 0.47 mg/kg; selectivity ratio [5]: 3.8; selectivity ratio [6]: 6.7; TD50 [7]: 1.8 mg/kg; ED50 [8]: 0.27 mg/kg
23 | O=C(O)Cc1ccc2c(c1)C(=O)c1ccccc1CO2 [ISOXEPAC] | 7.57 mg/kg | – | ED50 [4]: 2.1 mg/kg; selectivity ratio [5]: 39; selectivity ratio [6]: 78; TD50 [7]: 82.5 mg/kg; ED50 [8]: 1.06 mg/kg
